# According to ChEMBL document CHEMBL4673255, “Acylated 1H-1,2,4-Triazol-5-amines Targeting Human Coagulation Factor XIIa and Thrombin: Conventional and Microscale Synthesis, Anticoagulant Properties, and Mechanism of Action” (J Med Chem, 2020):
# Active and inactive are the calls of the source. The rule behind the calls is not given here.
# How the values were obtained:
# [1] = system: Plasma; assay: Antiplatelet activity in […] assessed as inhibition of MDA-MB-231-induced platelet aggregation at 1 uM by light transmission aggregometry; format: functional; conditions: Homo sapiens
# [2] = system: Plasma; assay: Antiplatelet activity in human platelet-rich plasma assessed as inhibition of TRAP6 induced platelet activation by measuring reduction in ATP release at 1 uM preincubated for 20 mins followed by TRAP6 addition and measured after 10 mins by luciferin-based luminescence assay; format: functional, cell-free; conditions: time 30.0 min
# Procedure, shortened: (§1)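 Platelet activation measured as dense-granule ATP release by firefly luciferase bioluminescence. Compound-treated platelets were activated with MDA-MB-231 cells, thrombin or TRAP-6. TRAP-6-induced signal was set as 100%. Triplicate, mean ± SD.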
# [3] = system: Plasma; assay: Antiplatelet activity in human platelet-rich plasma assessed as inhibition of MDA-MB-231 induced platelet activation by measuring reduction in ATP release preincubated for 20 mins followed by tumor cell addition and measured after 30 mins by luciferin-based luminescence assay; format: functional, cell-free; conditions: time 50.0 min; procedure, shortened: as §1
# [4] = target: T1, Coagulation factor XII (Homo sapiens) (UniProt P00748); assay: Binding affinity to human plasma coagulation factor XIIA assessed as compound-adduct formation at molar ratio of 1:20 preincubated for 4 mins followed by desalination and measured after 5 mins by SEC/ESI-TOF mass spectra analysis; format: cell-free
# T1 sequence (whole entry): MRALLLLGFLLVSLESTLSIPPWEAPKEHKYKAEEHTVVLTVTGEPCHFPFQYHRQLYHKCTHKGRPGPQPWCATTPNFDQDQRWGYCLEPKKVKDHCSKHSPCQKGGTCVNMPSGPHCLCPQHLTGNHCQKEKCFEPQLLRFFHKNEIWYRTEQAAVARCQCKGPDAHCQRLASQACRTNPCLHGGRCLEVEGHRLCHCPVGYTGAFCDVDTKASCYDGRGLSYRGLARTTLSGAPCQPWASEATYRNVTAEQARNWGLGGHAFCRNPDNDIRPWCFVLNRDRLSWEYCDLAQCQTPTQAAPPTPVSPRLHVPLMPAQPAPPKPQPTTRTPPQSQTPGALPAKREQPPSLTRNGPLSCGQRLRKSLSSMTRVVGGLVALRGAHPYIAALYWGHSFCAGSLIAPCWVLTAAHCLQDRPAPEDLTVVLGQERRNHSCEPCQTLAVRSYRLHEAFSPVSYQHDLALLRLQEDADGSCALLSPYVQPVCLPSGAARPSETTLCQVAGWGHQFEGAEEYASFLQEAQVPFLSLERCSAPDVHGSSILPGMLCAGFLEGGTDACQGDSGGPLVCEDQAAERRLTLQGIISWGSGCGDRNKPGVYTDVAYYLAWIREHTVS
# Procedure, shortened: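 β-FXIIa incubated with inhibitor at a 1:20 molar ratio, then size-exclusion chromatography coupled to ESI-MS to measure the mass of enzyme–inhibitor complexes. Further runs checked complex stability to probe reversibility.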
# [5] = target: Coagulation factor X (Homo sapiens, UniProt P00742); assay: Inhibition of human coagulation factor Xa using Boc-Ile-Glu-Gly-Arg-AMC as fluorogenic substrate at 5 uM measured at 1 min interval for 1 hr by fluorometric assay relative to control
# [6] = system: CCF-STTG1; assay: Cytotoxicity against human CCF-STTG1 cells assessed as reduction in cell viability at 100 uM incubated for 48 hrs by alamar blue assay relative to control; format: cell-based; conditions: ccf-sttg1, 48 h
# [7] = system: Plasma; assay: Antiplatelet activity in human platelet-rich plasma assessed as inhibition of TRAP6 induced platelet activation by measuring reduction in ATP release at 10 uM preincubated for 20 mins followed by TRAP6 addition and measured after 10 mins by luciferin-based luminescence assay; format: functional, cell-free; conditions: time 30.0 min; procedure, shortened: as §1
# [8] = target: T1, Coagulation factor XII (Homo sapiens); assay: Time dependent inhibition of human coagulation factor XIIA using Boc-Gln-Gly-Arg-AMC as fluorogenic substrate at 0.5 to 132 uM by fluorescence assay; conditions: dose 0.0005-132 µM, in the assay text read “0.5 nM to 132 uM” for “0.5 to 132 uM”
# Procedure, shortened: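 Buffer: Tris-Cl pH 7.4 with NaCl, MgCl2, CaCl2, 0.1% BSA and 0.01% Triton X-100. Fluorescence (ex 355/em 460 nm) read kinetically every 87 s for up to 180 min. IC50 calculated at each time point and plotted against time.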
# Coagulation factor X, sequence (P00742 41-179 limits assumed): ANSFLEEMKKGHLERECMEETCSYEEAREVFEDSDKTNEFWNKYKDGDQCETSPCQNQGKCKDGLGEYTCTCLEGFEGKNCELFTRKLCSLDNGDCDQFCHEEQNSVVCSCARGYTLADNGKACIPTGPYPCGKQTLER
# Coagulation factor X, sequence (P00742 235-488 limits assumed): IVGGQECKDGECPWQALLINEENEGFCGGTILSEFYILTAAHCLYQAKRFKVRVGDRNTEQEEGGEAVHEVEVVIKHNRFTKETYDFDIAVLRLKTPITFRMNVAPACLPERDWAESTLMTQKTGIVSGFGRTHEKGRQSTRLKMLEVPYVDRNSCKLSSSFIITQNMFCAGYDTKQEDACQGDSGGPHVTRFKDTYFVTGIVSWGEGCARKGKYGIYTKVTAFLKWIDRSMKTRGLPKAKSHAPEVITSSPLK
Activity [4],inhibition [5] [%],TDI [8],SMILES,inhibition [1],inhibition [2],inhibition [3],Activity [6] [%],inhibition [7]
inactive,48,–,Nc1nc(-c2ccccn2)nn1C(=O)c1ccc2ccccc2c1,Active,inactive,Dose-dependent effect,36,Active
–,–,Active,Nc1nc(-c2ccccn2)nn1C(=O)c1cccc2ccccc12,–,–,–,–,–
